Sampled rows, rich in hits. Any-hit rate of the full collection: about 2%.
XiGFP reactiv – reactivates the inactive X chromosome in mouse fibroblasts; XiGFP mouse fibroblasts, % GFP-positive cells imaging, 3 d; cells co-treated with 5-aza-dC sensitizer; scaled so ellipticine positive control = 100%; activation, % at 7.58 µM; hit rate 0.055% among 360,000;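 active = mean normalized replicate activation at least 10% and every replicate at or above 10%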
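Schedule: 3 d treatment, 15 min room-temperature fixation; system: 68-5-11 XiGFP fibroblast line; buffer or medium: DMEM plus 5-aza-dC sensitizer; control set: ellipticine 6 µM positive control; compound: one concentration, pinned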
FN deposition inh – fibronectin deposition inhibition | AH1F fibroblasts, Alexa488-fibronectin deposition fluorescence, overnight | AID 743247 | hit rate 0.086% among 350,000 | inhibition, % at 12.6 µM;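 active = mean inhibition across replicates of 30% or more, regardless of how many single replicates reach that level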
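test system = AH1F fibroblasts assembling fluorescent fibronectin matrix | quantity = 10000 AH1F cells per well | buffer or medium = DMEM plus 2% serum, read in PBS | doses = single dose, pinned | incubation = 1 h cell attachment, overnight exposure to compound and label | detection = fluorescence at 485 nm excitation, 525 nm emission | read-out basis = inhibition from reduced deposited-fibronectin fluorescence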
CaV13 ICDI inh – Disruptors of the CACNA1D IQ motif to Ca2+-dependent inactivation inhibitor domain association, primary screening, Förster resonance energy transfer in intact living …. HEK cells, CFP/YFP FRET ICDI-IQ, plate reader, 10 min; percent FRET-ratio fall versus neutral wells. inhibition, % at 12.3 µM. hit rate 0.098% among 340,000. AID 743397;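 active = mean replicate inhibition of at least 30% and at least 1% of replicates passing that level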
Casp6 inh – inhibitors of human caspase-6 | P55212 | hit rate 0.53% among 350,000 | inhibition, % at 12.5 µM | purified caspase-6, Z-VEID-R110 cleavage fluorescence;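 active = mean inhibition across replicates at least about 35%, with every replicate also reaching that limit, limit read from the data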
Target sequence (P55212 24-179 limits assumed): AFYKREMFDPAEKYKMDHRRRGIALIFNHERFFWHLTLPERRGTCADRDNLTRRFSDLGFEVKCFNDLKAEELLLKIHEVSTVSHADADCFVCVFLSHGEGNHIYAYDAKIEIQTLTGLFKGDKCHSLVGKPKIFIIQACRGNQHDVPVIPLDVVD
Target sequence (P55212 194-293 limits assumed): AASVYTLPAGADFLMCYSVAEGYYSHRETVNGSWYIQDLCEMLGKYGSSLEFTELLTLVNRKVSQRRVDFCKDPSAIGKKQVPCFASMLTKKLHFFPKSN
DENV2 CPE rescue – inhibitors of DENV2 cytopathic effect | DENV2-infected cells, cytopathic effect rescue, plate reader | CPE inhibition, % at 9.99 µM | hit rate 1.7% among 350,000; in the data active = CPE inhibition above about 20%, passing the limit was not always enough; tested in BHK-21 cells
Numbers stand for hits; i = inactive; ? = inconclusive; nt = no result shown; ! = not confirmed by another sample.

SMILES	XiGFP reactiv	FN deposition inh	CaV13 ICDI inh	Casp6 inh	DENV2 CPE rescue
Cc1ccccc1COC(=O)c1nn(-c2ccccc2)nc1N	i	31.0	i	i	i
O=C(O)c1cccc(NC(=O)c2cn(-c3ccccc3)nc2-c2ccncc2)c1	i	i	i	i	i
CCc1ccccc1NC(=O)c1cccc(NC(=O)/C=C/c2ccco2)c1	i	i	i	nt	nt
Oc1ccc(Cl)cc1CNCc1ccc(Cl)cc1	i	i	i	i	i
COc1ccc(N2CCN(C(=O)CN3CCN(C(c4ccccc4)c4ccccc4)CC3)CC2)cc1	i	i	i	nt	nt
CN1CCN(CC(O)COc2ccc(S(=O)(=O)N3CCOCC3)cc2)CC1 (stereo not drawn)	i	i	i	i	45.9
CSc1ccccc1NC(=O)CN(C)C(=O)COc1cccc2cccnc12	i	i	i	45	i
COc1ccc(S(=O)(=O)Nc2ccc3c(c2)C(=O)N([C@H](C)CO)C[C@H](C)[C@@H](CN(C)C(=O)Nc2c(C)noc2C)OCCCC[C@@H](C)O3)cc1	i	i	nt	i	41
Cc1cc2ccccn2c1C(=S)NC(=O)c1ccccc1	i	i	i	i	i
COc1ccc(C2=Nn3c(nnc3-c3ccccc3Cl)SC2)cc1OCC1CC1	i	i	i	i	32
O=C1C(=NO)CCc2ccccc21	i	i	i	68	i
COCCNC(=O)C[C@@H]1CC[C@@H]2[C@H](COc3ccc(NC(=O)Nc4ccccc4)cc3C(=O)N2C)O1	i	i	nt	i	i
Cc1ccc2nc3c(cc(C(N)=S)c(=N)n3CCCOC(C)C)c(=O)n2c1	nt	nt	34	i	nt
COC(CNC(=O)c1ccc2c3c(onc13)-c1ccccc1C2=O)OC	i	i	i	50	i
Cc1ccc(S(=O)(=O)N[C@H]2CC[C@@H](CCn3cc(-c4cccnc4)nn3)O[C@@H]2CO)cc1	i	nt	nt	i	i
CO[C@H](CN(C)Cc1cc(F)ccc1F)[C@@H](C)CN(C(=O)Nc1ccc(F)cc1)[C@@H](C)CO	i	i	nt	i	i
C[C@@H]1CN([C@H](C)CO)S(=O)(=O)c2ccc(C3=CCCC3)cc2O[C@H]1CN(C)C(=O)c1ccncc1	i	nt	nt	i	45
Cc1ccc2[nH]c3c(c2c1)CCCC3NCCO (stereo not drawn)	i	i	i	44.2	i
O=C(NS(=O)(=O)c1ccccc1[N+](=O)[O-])[C@H]1O[C@@H](n2ccc(=O)[nH]c2=O)[C@H](O)[C@@H]1O	i	i	i	i	i
C[C@@H]1CN([C@@H](C)CO)S(=O)(=O)c2ccc(C#CC(C)(C)O)cc2O[C@@H]1CN(C)C	i	i	nt	i	?
Cc1noc(C)c1NC(=O)N(C)C[C@H]1Oc2c(NC(=O)C3CC3)cccc2C(=O)N([C@@H](C)CO)C[C@@H]1C	i	nt	nt	i	i
CC(=O)Nc1ccc(NC(=O)CSc2nnc(C)c(=O)n2N)cc1	i	i	i	i	i
CCNC(=O)c1cc2c(c(-c3cccc(-c4cc5ccccc5o4)c3)n1)[C@H](CCO)N(C(=O)NC(C)C)C2	i	i	i	i	i
CC(C)N(C(=O)Nc1ccc2nsnc2c1)C(C)C	i	i	i	100	i
CSCCC(NC(=O)COc1ccccc1)C(=O)OCCOc1ccc(C)cc1 (stereo not drawn)	i	i	i	i	27
SMILES	XiGFP reactiv	FN deposition inh	CaV13 ICDI inh	Casp6 inh	DENV2 CPE rescue
COc1ccc(C)cc1NC(=O)C1CCN(S(=O)(=O)c2cccc3cccnc23)CC1	i	i	i	i	27.7
CO[C@H]1CN(C)C(=O)c2ccc(NC(=O)NC(C)C)cc2OC[C@H](C)N(CCC(F)(F)F)C[C@H]1C	i	i	nt	i	55
Cc1ccccc1CN1CCN(CC(=O)NC(C)c2ccccc2)CC1 (stereo not drawn)	i	i	i	i	27.2
CN(C)c1ccc(Cc2ccc(N(C)C)cc2)cc1	i	i	i	i	i
CCN1CCN(Cc2ccc(NC(=O)c3ccc(C)c(NC(=O)N4CCNC4=O)c3)cc2C(F)(F)F)CC1	i	i	i	i	120!
c1coc(-c2nnc(-c3ccco3)nn2)c1	i	i	i	89.4	i
C[C@@H]1CN([C@@H](C)CO)S(=O)(=O)c2ccc(Br)cc2O[C@@H]1CN(C)S(=O)(=O)c1cn(C)cn1	i	i	i	i	23.6!
C[C@H]1CN([C@@H](C)CO)S(=O)(=O)c2ccc(C3=CCCC3)cc2O[C@@H]1CN(C)C(=O)Cc1ccncc1	i	i	nt	i	31
C[C@@H]1CN([C@@H](C)CO)C(=O)c2cc(NS(=O)(=O)c3ccc(F)cc3)ccc2O[C@@H](C)CCCCO[C@@H]1CN(C)C(=O)Nc1ccc(C(F)(F)F)cc1	i	i	nt	i	i
CCOC(=O)N1CCC(NC(=O)c2ccccc2C(=O)O)CC1	i	i	i	i	i
Cc1cc2nc(-c3cccc(Cl)c3)c(CC3CCCCC3)n2c(C)c1Br	i	i	i	i	98
COC(=O)C1=C[C@@H](C(=O)OC)[C@@H]2C3=C(C(=O)[C@@]2(C)NC(=O)c2ccccc2)[C@H](C)n2c(=O)n(C)c(=O)n2[C@@H]3C1	i	i	i	i	i
